Reference: ChEMBL document CHEMBL1153776, “Synthesis and immunosuppressive activity of cyclolinopeptide A analogues containing homophenylalanine” (Eur J Med Chem, 2009)
Active and inactive are the calls of the source. The rule behind the calls is not given here. Non-standard residues stand in square brackets, D forms with d. Residues, ends and D or L forms follow the SMILES beside them. hPhe = N[C@@H](CCc1ccccc1)C(=O)O

Tests used:
[1] = system: Splenocyte; assay: Immunosuppressive activity against sheep erythrocytes-induced humoral immune response in CBA mouse splenocyte assessed as inhibition antibody forming cells at 100 ug/ml after 4 days; type: functional; set-up: scale not given: the % may be the effect or the level left
Summary of the method: (§1)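 Donor CBA mice (12-week-old, both sexes) sensitized with 0.2 ml of 1% SRBC suspension; spleens harvested four days later, erythrocytes lysed with 0.83% ammonium chloride. Splenocytes (5 ×10⁶/ml/well) cultured with SRBC (0.1 ml of 0.005% suspension) plus peptides (DMSO, then medium). After four days, antibody-forming cells counted; mean AFC numbers from quadruplicate wells ± SE.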

[2] = system: T-cell; assay: Immunosuppressive effect on CBA mouse T cells assessed as inhibition of mitogen-induced proliferation at 100 ug/ml after 3 days by MTT assay; type: functional, cell-based
[3] = system: B; assay: Immunosuppressive effect on CBA mouse B cells assessed as inhibition of mitogen-induced proliferation after 3 days by MTT assay; type: functional, cell-based
[4] = Toxicity in mouse WEHI164 clone 13 cells at 100 ug/ml after 24 hrs by MTT assay; settings: wehi-164, 24 h
Summary of the method: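 WEHI 164.13 cells exposed 24 h to peptides (DMSO then culture medium) or DMSO control solutions. Viability measured by MTT colorimetric method and expressed as percentage of OD relative to matching solvent dilutions (taken as 100%). Student's t-test for statistics.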

[5] = system: Splenocyte; assay: Immunosuppressive activity against sheep erythrocytes-induced humoral immune response in CBA mouse splenocyte assessed as inhibition antibody forming cells after 4 days; type: functional, cell-based; summary of the method: as §1

SMILES | Activity [1] [%] | Activity [2] | Activity [3] | Activity [4] [%] | Activity [5]
CC[C@H](C)[C@@H]1NC(=O)[C@H](CC(C)C)NC(=O)[C@H](Cc2ccccc2)NC(=O)[C@H](CCc2ccccc2)NC(=O)[C@@H]2CCCN2C(=O)[C@@H]2CCCN2C(=O)[C@H](C(C)C)NC(=O)[C@H](CC(C)C)NC(=O)[C@H]([C@@H](C)CC)NC1=O (cyclo(FLIILVPP[hPhe])) | 94.5 | Active |  |  | 
CC[C@H](C)[C@@H]1NC(=O)[C@H](CC(C)C)NC(=O)[C@H](CCc2ccccc2)NC(=O)[C@H](Cc2ccccc2)NC(=O)[C@@H]2CCCN2C(=O)[C@@H]2CCCN2C(=O)[C@H](C(C)C)NC(=O)[C@H](CC(C)C)NC(=O)[C@H]([C@@H](C)CC)NC1=O (cyclo(F[hPhe]LIILVPP)) | 92 |  | Active | 47.19 | 
CC[C@H](C)[C@@H]1NC(=O)[C@H](CC(C)C)NC(=O)[C@H](CCc2ccccc2)NC(=O)[C@H](CCc2ccccc2)NC(=O)[C@@H]2CCCN2C(=O)[C@@H]2CCCN2C(=O)[C@H](C(C)C)NC(=O)[C@H](CC(C)C)NC(=O)[C@H]([C@@H](C)CC)NC1=O (cyclo(IILVPP[hPhe][hPhe]L)) |  |  | Active |  | Active
